Measured values reported in article PMC6440678 (Clinical and Translational Science, 2018).

What was measured:
[1] = system: patients with stable sickle cell disease; assay: Safety and tolerability, phase Ib study; type: in vivo, human
[2] = Plasma pharmacokinetics of PF‐04447943, phase Ib study; type: in vivo, human; conditions: for AUC0−12 (dn) / Cmax (dn): dose normalized to 1 mg; for AUC0−12 (dn) / Cmax (dn) / Cmax: geometric mean (geometric %CV); for Tmax / Cmax / AUC(0-t): human, plasma; for Tmax / Cmax: oral; for AUC(0-t): po
[3] = system: neutrophil‐platelet and monocyte‐platelet aggregates; assay: Leukocyte‐platelet aggregates by flow cytometry in SCD patients; type: in vivo, human; conditions: day 29, 25 mg twice daily
Procedure, shortened: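 Citrated whole blood was taken before dosing on days 1, 2, 7, 14, 21 and 29 and at baseline. Within 30 min it was mixed with FacsLysing solution and refrigerated, then spun 5 min at 500 g. Cells were resuspended in HEPES/NaCl/0.5% BSA, pH 7.4, and stained with PC5-anti-CD14 plus PE-CD42a or isotype. Flow cytometry reported aggregates as % cells and size as CD42a MFI. Day-29 percent change was estimated by repeated-measures model, with Holm-Bonferroni-adjusted P.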

HbF and Hb levels = assay: Hematology; type: in vivo, human; conditions: day 29, 5‐mg or 25‐mg twice‐daily groups
Procedure, shortened: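 Stable SCD patients randomized 3:1 active:placebo to oral test compound 5 mg or 25 mg or placebo, twice daily ~12 h apart with water for 29 (+1) days. HbF (%) was measured centrally at baseline and before dosing on day 29. Baseline HbF was classed low (<10%) or high (≥10%), split at the sample median.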

plasma cGMP = assay: Plasma cGMP levels in SCD patients; type: in vivo, human; conditions: PF‐04447943 treatment, current study (data not shown)
Townes SCD mice = conditions: PF‐04447943 alone, pretreatment; cited from earlier work
[4] = system: cGMP in mouse brain tissue; conditions: systemic administration; cited from earlier work
[5] = system: cGMP in cerebral spinal fluid; conditions: systemic administration; cited from earlier work
Berkeley SCD mouse model = conditions: administered after a challenge; cited from earlier work
[6] = system: hospitalized patients with SCD and VOC; conditions: randomized, placebo‐controlled; cited from earlier work
[7] = 5 mg twice daily, % of patients

C[C@@H]1CN(Cc2ncccn2)C[C@H]1c1nc2c(cnn2C2CCOCC2)c(=O)[nH]1 [PF‐04447943, 6‐[(3S,4S)‐4‐methyl‐1‐(pyrimidin‐2‐ylmethyl)pyrrolidin‐3‐yl]‐1‐(tetrahydro‐2H‐pyran‐4‐yl)‐1,5‐dihydro‐4H‐pyrazolo[3,4‐d]pyrimidin‐4‐one]
patients who experienced sickle cell pain crisis ([1]; 5 mg twice daily): 14% | treatment‐related AE: dizziness [1, 7]: 0% | treatment‐related AE: fatigue [1, 7]: 0% | treatment‐related AE: headache ([1]; 5 mg twice daily, up to 29 days, % of patients): 0% | patients who experienced sickle cell pain crisis ([1]; 25 mg twice daily): 13% | treatment‐related AE: dizziness ([1]; 25 mg twice daily, % of patients): 13% | deaths during the study ([1]; 5 and 25 mg twice daily): No deaths occurred | tolerability ([1]; 5 and 25 mg twice daily, 29‐day treatment period): well tolerated | dose proportionality of plasma exposure (AUC0‐12, Cmax) ([2]; 5 and 25 mg, day 1): dose proportional | AUC0−12 (dn) ([2]; day 1, 5 mg): 48 (35) ng·h/mL/mg | Cmax (dn) ([2]; day 1, 5 mg): 9.2 (39) ng/mL/mg | AUC0−12 (dn) ([2]; day 1, 25 mg): 47 (29) ng·h/mL/mg | Cmax (dn) ([2]; day 1, 25 mg): 9.9 (31) ng/mL/mg | Tmax ([2]; 5 mg): 1.9 h | Cmax ([2]; 5 mg, day 1, 5 mg): 45.8 ng/mL | Tmax ([2]; 25 mg): 1 h | Cmax ([2]; 25 mg, day 1, 25 mg): 248 ng/mL | AUC(0-t) ([2]; 5 mg): 242 ng·h/mL | AUC(0-t) ([2]; 25 mg): 1170 ng·h/mL | reduction from baseline in size of neutrophil‐platelet aggregates ([3]; adjusted P = 0.018): 34% | reduction from baseline in number of circulating monocyte‐platelet aggregates ([3]; adjusted P = 0.025): 52% | reduction from baseline in number of neutrophil‐platelet aggregates ([3]; adjusted P = 0.095): 46% | reduction from baseline in size of circulating monocyte‐platelet aggregates ([3]; adjusted P = 0.140): 36% | change in HbF level (HbF and Hb levels): No significant changes | change in plasma cGMP levels (plasma cGMP): no significant changes | number of neutrophil‐platelet aggregates (Townes SCD mice): decrease in neutrophil‐platelet aggregates | cGMP in mouse brain tissue [4]: accumulation of cGMP in mouse brain tissue | cGMP in cerebral spinal fluid in the rat [5]: dose‐dependent increases

C[C@@H]1O[C@@H](O[C@@H]2[C@@H](NC(=O)c3cc(=O)[nH]c(=O)[nH]3)C[C@@H](C(=O)NCCNC(=O)COCCOCC(=O)Nc3cc(S(=O)(=O)O)cc4cc(S(=O)(=O)O)cc(S(=O)(=O)O)c34)C[C@H]2O[C@@H]2O[C@H](CO)[C@H](O)[C@H](O[C@@H](CC3CCCCC3)C(=O)O)[C@H]2OC(=O)c2ccccc2)[C@@H](O)[C@H](O)[C@@H]1O [rivipansel]
leukocyte adhesion (Berkeley SCD mouse model): reduced leukocyte adhesion | time to VOC resolution, length of stay, parenteral opioid requirement [6]: trends toward improved
